Test results published in paper PMC10204345 (European Journal of Medicinal Chemistry, 2023).
Read-outs that look alike come from different tables or passages of the source.

Legend:
SARS-CoV-2 3CL^pro = SARS-CoV-2 3CL^pro (Severe acute respiratory syndrome coronavirus 2, UniProt P0DTD1); type: biochemical
[1] = Microsomal stability assay, mouse; type: in vitro ADME; conditions: microsomes, pH 7.41
Procedure, shortened: (§1)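 Liver microsomes in 100 mM potassium buffer with 5 mM MgCl₂, pH 7.41; test compound at 1 μM. Compound-microsome spiking mix (1.5 μM compound, 0.75 mg/mL microsomes) pre-incubated at 37 °C for 5 min, then started with NADPH (6 mM stock). Sampled at 0, 5, 15, 30 and 45 min, quenched with acetonitrile containing internal standard, centrifuged; supernatant diluted in water for LC/MS.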

[2] = Microsomal stability assay, human; type: in vitro ADME; conditions: microsomes, pH 7.41
Procedure, shortened: as §1

[3] = Single-dose pharmacokinetics in ICR mice; type: in vivo; conditions: single-dose oral administration 20 mg/kg
Procedure, shortened: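 Mice randomly split into IV and PO groups, three per group; single dose 10 mg/kg IV or 20 mg/kg oral. After oral dosing, blood taken at 0.25, 0.5, 1, 2, 4, 6, 8 and 24 h. Plasma (20 μL) protein-precipitated with methanol containing 100 ng/mL internal standard, vortexed, centrifuged at 18000g for 10 min, analysed by LC-MS/MS. AUC(0-t) derived by pharmacokinetic modelling.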

Row | Structure (SMILES) | decrease of 3CL^pro inhibitory activity compared to 11b (SARS-CoV-2 3CL^pro) | half-life at 0.75 h, 1 µM [1] | half-life at 0.75 h, 1 µM [2] | other results
1 | CC(C)(C)OC(=O)N[C@H](C(=O)N1[C@@H]2CC[C@@H](C2)[C@H]1C(=O)N[C@@H](C[C@@H]1CCNC1=O)C(=O)c1nc2ccccc2s1)C(C)(C)C [11a, tert-butyl ((S)-1-((1R,3S,4S)-3-(((S)-1-(benzo[d]thiazol-2-yl)-1-oxo-3-((S)-2-oxopyrrolidin-3-yl)propan-2-yl)carbamoyl)-2-azabicyclo[2.2.1]heptan-2-yl)-3,3-dimethyl-1-oxobutan-2-yl)carbamate] | 45 folds | – | – | –
2 | CC(C)(C)[C@H](NS(=O)(=O)C(F)(F)F)C(=O)N1[C@@H]2CC[C@@H](C2)[C@H]1C(=O)N[C@@H](C[C@@H]1CCNC1=O)C(=O)c1nc2ccccc2s1 [11e, (1R, 3S, 4S)-N-((S)-1-(benzo[d]thiazol-2-yl)-1-oxo-3-((S)-2-oxopyrrolidin-3-yl)propan-2-yl)-2-((S)-3,3-dimethyl-2-((trifluoromethyl)sulfonamido)butanoyl)-2-azabicyclo [2.2.1] heptane-3-carboxamide] | 8 folds | – | – | half-life at 1 μM [1]: > 120 min; half-life at 1 μM [2]: > 120 min; AUC(0-t) higher than that of 11b [3]: 2.4 times; AUC(0-t) higher than that of nirmatrelvir [3]: 5 times
3 | CC(C)(C)OC[C@H](NS(=O)(=O)C(F)(F)F)C(=O)N1[C@@H]2CC[C@@H](C2)[C@H]1C(=O)N[C@@H](C[C@@H]1CCNC1=O)C(=O)c1nc2ccccc2s1 [11g, (1R, 3S, 4S)-N-((S)-1-(benzo[d]thiazol-2-yl)-1-oxo-3-((S)-2-oxopyrrolidin-3-yl)propan-2-yl)-2-(O-(tert-butyl)-N-((trifluoromethyl)sulfonyl)-L-seryl)-2-azabicyclo [2.2.1] heptane-3-carboxamide] | – | – | – | decrease of enzyme activity compared to 11e (SARS-CoV-2 3CL^pro): 3 times
4 | CC(C)(F)C(=O)N[C@H](C(=O)N1[C@@H]2CC[C@@H](C2)[C@H]1C(=O)N[C@@H](C[C@@H]1CCNC1=O)C(=O)c1nc2ccccc2s1)C(C)(C)C [11c, (1R,3S,4S)-N-((S)-1-(benzo[d]thiazol-2-yl)-1-oxo-3-((S)-2-oxopyrrolidin-3-yl)propan-2-yl)-2-((S)-2-(2-fluoro-2-methylpropanamido)-3,3-dimethylbutanoyl)-2-azabicyclo[2.2.1]heptane-3-carboxamide] | – | 4.82 min | 18 min | decrease of 3CL^pro inhibitory activity compared to 11b (SARS-CoV-2 3CL^pro; ratio of IC50 to that of 11b): 11 folds
5 | [2H]C([2H])([2H])C(=O)N[C@H](C(=O)N1[C@@H]2CC[C@@H](C2)[C@H]1C(=O)N[C@@H](C[C@@H]1CCNC1=O)C(=O)c1nc2ccccc2s1)C(C)(C)C [11d, (1R, 3S, 4S)-2-((S)-2-(acetamido-2,2,2-d3)-3,3-dimethylbutanoyl) -N-((S)-1-(benzo[d]thiazol-2-yl)-1-oxo-3-((S)-2-oxopyrrolidin-3-yl)propan-2-yl)-2-azabicyclo [2.2.1] heptane-3-carboxamide] | 5 folds | 33.8 min | 42.2 min | –
6 | COc1ccc(C[C@H](NS(=O)(=O)C(F)(F)F)C(=O)N2[C@@H]3CC[C@@H](C3)[C@H]2C(=O)N[C@@H](C[C@@H]2CCNC2=O)C(=O)c2nc3ccccc3s2)cc1 [11h, (1R, 3S, 4S)-N-((S)-1-(benzo[d]thiazol-2-yl)-1-oxo-3-((S)-2-oxopyrrolidin-3-yl)propan-2-yl)-2-((S)-3-(4-methoxyphenyl)-2-((trifluoromethyl)sulfonamido)propanoyl)-2-azabicyclo [2.2.1] heptane-3-carboxamide] | – | – | – | decrease of enzyme activity compared to 11e (SARS-CoV-2 3CL^pro): 6 times
7 | CC(C)(C)[C@H](NC(=O)C(F)(F)F)C(=O)N1[C@@H]2CC[C@@H](C2)[C@H]1C(=O)N[C@@H](C[C@@H]1CCNC1=O)C(=O)c1nc2ccccc2s1 [11b, (1R,3S,4S)-N-((S)-1-(benzo[d]thiazol-2-yl)-1-oxo-3-((S)-2-oxopyrrolidin-3-yl)propan-2-yl)-2-((S)-3,3-dimethyl-2-(2,2,2-trifluoroacetamido)butanoyl)-2-azabicyclo[2.2.1]heptane-3-carboxamide] | – | 7.74 min | 11.6 min | –
8 | CC(C)(C)[C@H](NC(=O)C(F)(F)F)C(=O)N1C[C@H]2[C@@H]([C@H]1C(=O)N[C@H](C#N)C[C@@H]1CCNC1=O)C2(C)C [nirmatrelvir, reference compound] | – | 17.7 min | 35.5 min | –
9 | CN(C)S(=O)(=O)N[C@H](C(=O)N1[C@@H]2CC[C@@H](C2)[C@H]1C(=O)N[C@@H](C[C@@H]1CCNC1=O)C(=O)c1nc2ccccc2s1)C(C)(C)C [11f, (1R, 3S, 4S)-N-((S)-1-(benzo[d]thiazol-2-yl)-1-oxo-3-((S)-2-oxopyrrolidin-3-yl)propan-2-yl)-2-((S)-2-((N,N-dimethylsulfamoyl)amino)-3,3-dimethylbutanoyl)-2-azabicyclo [2.2.1] heptane-3-carboxamide] | – | 0.85 min | 3.25 min | –
